Experimental data reported in ChEMBL document CHEMBL1159337, “Antitumor agents. 221.1 buceracidins A and B, two new flavanones from Bucida buceras” (J Nat Prod, 2003).
Converted amounts (≈) assume the structure as drawn.

Assays:
[1] = test system: KB; test: Cytotoxicity against human KB cells after 3 days by SRB assay; type: functional, cell-based; conditions: 72 h
Procedure, shortened: (§1)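 Stock cultures were kept in RPMI-1640 with 25 mM HEPES, 0.25% sodium bicarbonate, 10% FBS and 100 µg/mL kanamycin. Freshly trypsinized cells were seeded at 1500-7500 per well with compounds diluted from DMSO stock and cultured 3 days. Cells were fixed with cold 50% TCA, stained with 0.4% SRB, and the solubilized dye was read at 562 nm. IC50 was the concentration giving a 50% absorbance reduction versus untreated cells.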

[2] = Cytotoxicity against human KBVIN cells after 3 days by SRB assay; type: functional, cell-based; conditions: 72 h; procedure, shortened: as §1
[3] = test system: A549; test: Cytotoxicity against human A549 cells after 3 days by SRB assay; type: functional, cell-based; conditions: A549, 72 h; procedure, shortened: as §1
[4] = test system: 1A9; test: Cytotoxicity against human 1A9 cells after 3 days by SRB assay; type: functional, cell-based; conditions: 1A9, 72 h; procedure, shortened: as §1
[5] = test system: HCT-8; test: Cytotoxicity against human HCT8 cells after 3 days by SRB assay; type: functional, cell-based; conditions: HCT-8, 72 h; procedure, shortened: as §1
[6] = test system: MCF7; test: Cytotoxicity against human MCF7 cells after 3 days by SRB assay; type: functional, cell-based; conditions: MCF7, 72 h; procedure, shortened: as §1
[7] = test system: PC-3; test: Cytotoxicity against human PC3 cells after 3 days by SRB assay; type: functional, cell-based; conditions: PC-3, 72 h; procedure, shortened: as §1
[8] = Cytotoxicity against human U87MG cells after 3 days by SRB assay; type: functional, cell-based, U-87MG ATCC; conditions: U-87 MG, 72 h; procedure, shortened: as §1
[9] = test system: SK-MEL-2; test: Cytotoxicity against human SK-MEL-2 cells after 3 days by SRB assay; type: functional, cell-based; conditions: SK-MEL-2, 72 h; procedure, shortened: as §1
[10] = test system: KB; test: Cytotoxicity against human KB cells at 10 ug/ml after 3 days by SRB assay; type: functional; conditions: 72 h

## CO[C@H]1C(=O)c2c(cc3c(c2O)C=CC(C)(C)O3)O[C@@H]1c1ccccc1O [BUCERACIDIN A]
[1]
  IC50: > 10 µg/mL
[2]
  IC50: 15 µg/mL (≈ 40.7 µM)
[3]
  IC50: 14.1 µg/mL (≈ 38.3 µM)
[4]
  IC50: 14.9 µg/mL (≈ 40.4 µM)
[5]
  IC50: 15.5 µg/mL (≈ 42.1 µM)
[6]
  IC50: 13.6 µg/mL (≈ 36.9 µM)
[7]
  IC50: 16.3 µg/mL (≈ 44.2 µM)
[8]
  IC50: 16.1 µg/mL (≈ 43.7 µM)
[9]
  IC50: 15.6 µg/mL (≈ 42.3 µM)
[10]
  inhibition at 10 µg/mL: 31%

## CC(C)=CCc1c2c(c(O)c3c1O[C@H](c1ccccc1O)[C@@H](O)C3=O)C=CC(C)(C)O2
[1]
  IC50: 16.5 µg/mL (≈ 39.1 µM)
[2]
  IC50: 13.3 µg/mL (≈ 31.5 µM)
[3]
  IC50: 13.5 µg/mL (≈ 32 µM)
[4]
  IC50: 15 µg/mL (≈ 35.5 µM)
[5]
  IC50: 12.1 µg/mL (≈ 28.6 µM)
[6]
  IC50: 12.8 µg/mL (≈ 30.3 µM)
[7]
  IC50: 15.4 µg/mL (≈ 36.5 µM)
[8]
  IC50: 14.8 µg/mL (≈ 35 µM)
[9]
  IC50: 14.8 µg/mL (≈ 35 µM)

## CC(C)=CCc1c2c(c(O)c3c1O[C@H](c1ccccc1)[C@@H](O)C3=O)C=CC(C)(C)O2 [MUNDULINOL]
[1]
  IC50: 8.5 µg/mL (≈ 20.9 µM)
[2]
  IC50: 7.5 µg/mL (≈ 18.5 µM)
[3]
  IC50: 7.5 µg/mL (≈ 18.5 µM)
[4]
  IC50: 8.2 µg/mL (≈ 20.2 µM)
[5]
  IC50: 7 µg/mL (≈ 17.2 µM)
[6]
  IC50: 7.5 µg/mL (≈ 18.5 µM)
[7]
  IC50: 9.3 µg/mL (≈ 22.9 µM)
[8]
  IC50: 13 µg/mL (≈ 32 µM)
[9]
  IC50: 8.5 µg/mL (≈ 20.9 µM)

## CO[C@H]1C(=O)c2c(O)c3c(c(CC=C(C)C)c2O[C@@H]1c1ccccc1O)OC(C)(C)C=C3
[1]
  IC50: 6.5 µg/mL (≈ 14.9 µM)
[2]
  IC50: 7 µg/mL (≈ 16 µM)
[3]
  IC50: 7.6 µg/mL (≈ 17.4 µM)
[4]
  IC50: 7.8 µg/mL (≈ 17.9 µM)
[5]
  IC50: 7.2 µg/mL (≈ 16.5 µM)
[6]
  IC50: 7 µg/mL (≈ 16 µM)
[7]
  IC50: 8.4 µg/mL (≈ 19.2 µM)
[8]
  IC50: 8.6 µg/mL (≈ 19.7 µM)
[9]
  IC50: 7.8 µg/mL (≈ 17.9 µM)

## CC(C)=CCc1c2c(c(O)c3c1O[C@H](c1ccccc1O)CC3=O)C=CC(C)(C)O2 [MINIMIFLORIN]
[1]
  IC50: 7.3 µg/mL (≈ 18 µM)
[2]
  IC50: 7.7 µg/mL (≈ 18.9 µM)
[3]
  IC50: 8 µg/mL (≈ 19.7 µM)
[4]
  IC50: 7.6 µg/mL (≈ 18.7 µM)
[5]
  IC50: 7.2 µg/mL (≈ 17.7 µM)
[6]
  IC50: 7.5 µg/mL (≈ 18.5 µM)
[7]
  IC50: 9.8 µg/mL (≈ 24.1 µM)
[8]
  IC50: 11 µg/mL (≈ 27.1 µM)
[9]
  IC50: 9 µg/mL (≈ 22.1 µM)

## CC1(C)C=Cc2c(cc3c(c2O)C(=O)C[C@@H](c2ccccc2O)O3)O1 [BUCERACIDIN B]
[1]
  IC50: 9.5 µg/mL (≈ 28.1 µM)
[2]
  IC50: 9.5 µg/mL (≈ 28.1 µM)
[3]
  IC50: 9.9 µg/mL (≈ 29.3 µM)
[4]
  IC50: 11.5 µg/mL (≈ 34 µM)
[5]
  IC50: 12.8 µg/mL (≈ 37.8 µM)
[6]
  IC50: 9.3 µg/mL (≈ 27.5 µM)
[7]
  IC50: 13 µg/mL (≈ 38.4 µM)
[8]
  IC50: 14.2 µg/mL (≈ 42 µM)
[9]
  IC50: 14 µg/mL (≈ 41.4 µM)
